# Tests used:
# Salmonella typhimurium [1] = experiment: Mutagenicity in Salmonella typhimurium TA98 at 0.625 mg/ml after 48 hrs by AMES MPF assay in absence of Sprague-Dawley rat liver microsomal S9 fraction relative to baseline; format: toxicity, organism-based; conditions: salmonella enterica subsp. enterica serovar typhimurium
# In short: (§1)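 Ames MPF fluctuation test with TA98/TA100. Overnight cultures (37 °C, 14–16 h) mixed with exposure medium; ±Aroclor-1254-induced rat liver S9 (final 4.5% v/v). Compounds in DMSO, 0.156–5 mg/mL. 90 min exposure at 37 °C, then indicator medium; 48 wells per concentration, 48 h at 37 °C, in triplicate. Yellow wells counted; fold induction over baseline (mean + 1 SD of zero-dose control).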
# Candida parapsilosis = experiment: Antifungal activity against Candida parapsilosis NRLL Y 12696 after 48 hrs by broth microdilution assay; format: functional; conditions: Lodderomyces parapsilosis, NRLL Y 12696, 48 h
# In short: (§2)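 Broth microdilution of DMSO stocks serially diluted in sterile water (4 to 0.0039 mg/mL). Yeasts grown on SDA at 37 °C for 24 h, suspended in double-strength PDB at 10⁵ spores/mL. Incubated at 37 °C for 48 h, then sprayed with 0.5% aqueous TTC. MIC = lowest concentration inhibiting visible growth. Ketoconazole reference.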
# [Candida] zeylanoides = Antifungal activity against Candida zeylanoides NRLL Y 1774 after 48 hrs by broth microdilution assay; format: functional; conditions: Dujonia zeylanoides, NRLL Y 1774, 48 h; in short: as §2
# Salmonella typhimurium [2] = experiment: Mutagenicity in Salmonella typhimurium TA100 at 5 mg/ml after 48 hrs by AMES MPF assay in presence of Sprague-Dawley rat liver microsomal S9 fraction relative to baseline; format: toxicity, organism-based; conditions: salmonella enterica subsp. enterica serovar typhimurium; in short: as §1
# Salmonella typhimurium [3] = experiment: Mutagenicity in Salmonella typhimurium TA100 at 1.25 mg/ml after 48 hrs by AMES MPF assay in absence of Sprague-Dawley rat liver microsomal S9 fraction relative to baseline; format: toxicity, organism-based; conditions: salmonella enterica subsp. enterica serovar typhimurium; in short: as §1
# Salmonella typhimurium [4] = experiment: Mutagenicity in Salmonella typhimurium TA100 at 0.156 mg/ml after 48 hrs by AMES MPF assay in presence of Sprague-Dawley rat liver microsomal S9 fraction relative to baseline; format: toxicity, organism-based; conditions: salmonella enterica subsp. enterica serovar typhimurium; in short: as §1
# Aspergillus flavus = experiment: Antifungal activity against Aspergillus flavus NRRL 980 after 72 hrs by broth microdilution assay; format: functional; conditions: NRRL 980, 72 h
# In short: (§3)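 Compounds dissolved in DMSO, diluted in sterile distilled water from 4 to 0.0039 mg/mL. Molds grown on PDA at 25 °C for 5 days, suspended in double-strength PDB at 10⁵ spores/mL. Incubated at 25 °C for 72 h; mycelial growth read under stereo microscope. MIC = lowest concentration inhibiting visible growth. Ketoconazole reference.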
# A549 = experiment: Antiproliferative activity against human A549 cells after 24 hrs by XTT assay; format: functional, cell-based; conditions: A549, 24 h
# In short: (§4)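 A549 cells in RPMI and NIH/3T3 cells in DMEM, each with fetal calf serum, antibiotics and 7.5% NaHCO₃, at 37 °C, 5% CO₂. Seeded at 20,000 cells/well, 24 h, then compounds added in medium at 500–3.9 doses (final DMSO <0.1%) for 24 h. XTT read after 3 h at 480 nm (ref 680 nm). IC₅₀ by non-linear regression; triplicates; cisplatin control.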
# Salmonella typhimurium [5] = experiment: Mutagenicity in Salmonella typhimurium TA98 at 0.625 mg/ml after 48 hrs by AMES MPF assay in presence of Sprague-Dawley rat liver microsomal S9 fraction relative to baseline; format: toxicity, organism-based; conditions: salmonella enterica subsp. enterica serovar typhimurium; in short: as §1
# Salmonella typhimurium [6] = experiment: Mutagenicity in Salmonella typhimurium TA100 at 0.625 mg/ml after 48 hrs by AMES MPF assay in presence of Sprague-Dawley rat liver microsomal S9 fraction relative to baseline; format: toxicity, organism-based; conditions: salmonella enterica subsp. enterica serovar typhimurium; in short: as §1
# Salmonella typhimurium [7] = experiment: Mutagenicity in Salmonella typhimurium TA100 at 2.5 mg/ml after 48 hrs by AMES MPF assay in absence of Sprague-Dawley rat liver microsomal S9 fraction relative to baseline; format: toxicity, organism-based; conditions: salmonella enterica subsp. enterica serovar typhimurium; in short: as §1
# Candida albicans = experiment: Antifungal activity against Candida albicans ATCC 90028 after 48 hrs by broth microdilution assay; format: functional; conditions: ATCC 90028, 48 h; in short: as §2
# Salmonella typhimurium [8] = experiment: Mutagenicity in Salmonella typhimurium TA100 at 0.3125 mg/ml after 48 hrs by AMES MPF assay in presence of Sprague-Dawley rat liver microsomal S9 fraction relative to baseline; format: toxicity, organism-based; conditions: salmonella enterica subsp. enterica serovar typhimurium; in short: as §1
# Salmonella typhimurium [9] = experiment: Mutagenicity in Salmonella typhimurium TA98 at 0.156 mg/ml after 48 hrs by AMES MPF assay in presence of Sprague-Dawley rat liver microsomal S9 fraction relative to baseline; format: toxicity, organism-based; conditions: salmonella enterica subsp. enterica serovar typhimurium; in short: as §1
# Salmonella typhimurium [10] = experiment: Mutagenicity in Salmonella typhimurium TA98 at 5 mg/ml after 48 hrs by AMES MPF assay in absence of Sprague-Dawley rat liver microsomal S9 fraction relative to baseline; format: toxicity, organism-based; conditions: salmonella enterica subsp. enterica serovar typhimurium; in short: as §1
# Salmonella typhimurium [11] = experiment: Mutagenicity in Salmonella typhimurium TA98 at 2.5 mg/ml after 48 hrs by AMES MPF assay in presence of Sprague-Dawley rat liver microsomal S9 fraction relative to baseline; format: toxicity, organism-based; conditions: salmonella enterica subsp. enterica serovar typhimurium; in short: as §1
# Salmonella typhimurium [12] = experiment: Mutagenicity in Salmonella typhimurium TA98 at 1.25 mg/ml after 48 hrs by AMES MPF assay in absence of Sprague-Dawley rat liver microsomal S9 fraction relative to baseline; format: toxicity, organism-based; conditions: salmonella enterica subsp. enterica serovar typhimurium; in short: as §1
# [13] = Cytotoxicity against mouse NIH/3T3 cells after 24 hrs by XTT assay; format: cell-based; conditions: NIH3T3, 24 h; in short: as §4
# Salmonella typhimurium [14] = experiment: Mutagenicity in Salmonella typhimurium TA100 at 0.3125 mg/ml after 48 hrs by AMES MPF assay in absence of Sprague-Dawley rat liver microsomal S9 fraction relative to baseline; format: toxicity, organism-based; conditions: salmonella enterica subsp. enterica serovar typhimurium; in short: as §1
# Salmonella typhimurium [15] = experiment: Mutagenicity in Salmonella typhimurium TA98 at 1.25 mg/ml after 48 hrs by AMES MPF assay in presence of Sprague-Dawley rat liver microsomal S9 fraction relative to baseline; format: toxicity, organism-based; conditions: salmonella enterica subsp. enterica serovar typhimurium; in short: as §1
# Salmonella typhimurium [16] = experiment: Mutagenicity in Salmonella typhimurium TA100 at 2.5 mg/ml after 48 hrs by AMES MPF assay in presence of Sprague-Dawley rat liver microsomal S9 fraction relative to baseline; format: toxicity, organism-based; conditions: salmonella enterica subsp. enterica serovar typhimurium; in short: as §1
# Candida tropicalis = experiment: Antifungal activity against Candida tropicalis NRLL Y 12968 after 48 hrs by broth microdilution assay; format: functional; conditions: NRLL Y 12968, 48 h; in short: as §2
# Salmonella typhimurium [17] = experiment: Mutagenicity in Salmonella typhimurium TA98 at 0.3125 mg/ml after 48 hrs by AMES MPF assay in absence of Sprague-Dawley rat liver microsomal S9 fraction relative to baseline; format: toxicity, organism-based; conditions: salmonella enterica subsp. enterica serovar typhimurium; in short: as §1
# Pichia kudriavzevii = experiment: Antifungal activity against Candida krusei NRLL Y 7179 after 48 hrs by broth microdilution assay; format: functional; conditions: NRLL Y 7179, 48 h; in short: as §2
# Salmonella typhimurium [18] = experiment: Mutagenicity in Salmonella typhimurium TA98 at 5 mg/ml after 48 hrs by AMES MPF assay in presence of Sprague-Dawley rat liver microsomal S9 fraction relative to baseline; format: toxicity, organism-based; conditions: salmonella enterica subsp. enterica serovar typhimurium; in short: as §1
# Aspergillus niger = experiment: Antifungal activity against Aspergillus niger ATCC 1094 after 72 hrs by broth microdilution assay; format: functional; conditions: ATCC 1094, 72 h; in short: as §3
# Salmonella typhimurium [19] = experiment: Mutagenicity in Salmonella typhimurium TA100 at 5 mg/ml after 48 hrs by AMES MPF assay in absence of Sprague-Dawley rat liver microsomal S9 fraction relative to baseline; format: toxicity, organism-based; conditions: salmonella enterica subsp. enterica serovar typhimurium; in short: as §1
# Nakaseomyces glabratus = experiment: Antifungal activity against Candida glabrata clinical isolate after 48 hrs by broth microdilution assay; format: functional; in short: as §2
# Salmonella typhimurium [20] = experiment: Mutagenicity in Salmonella typhimurium TA98 at 2.5 mg/ml after 48 hrs by AMES MPF assay in absence of Sprague-Dawley rat liver microsomal S9 fraction relative to baseline; format: toxicity, organism-based; conditions: salmonella enterica subsp. enterica serovar typhimurium; in short: as §1
# Fusarium solani = experiment: Antifungal activity against Fusarium solani NRRL 13414 after 72 hrs by broth microdilution assay; format: functional; conditions: NRRL 13414, 72 h; in short: as §3
# Aspergillus parasiticus = experiment: Antifungal activity against Aspergillus parasiticus NRRL 465 after 72 hrs by broth microdilution assay; format: functional; conditions: NRRL 465, 72 h; in short: as §3
# Salmonella typhimurium [21] = experiment: Mutagenicity in Salmonella typhimurium TA98 at 0.3125 mg/ml after 48 hrs by AMES MPF assay in presence of Sprague-Dawley rat liver microsomal S9 fraction relative to baseline; format: toxicity, organism-based; conditions: salmonella enterica subsp. enterica serovar typhimurium; in short: as §1
# Salmonella typhimurium [22] = experiment: Mutagenicity in Salmonella typhimurium TA100 at 1.25 mg/ml after 48 hrs by AMES MPF assay in presence of Sprague-Dawley rat liver microsomal S9 fraction relative to baseline; format: toxicity, organism-based; conditions: salmonella enterica subsp. enterica serovar typhimurium; in short: as §1
# Salmonella typhimurium [23] = experiment: Mutagenicity in Salmonella typhimurium TA100 at 0.156 mg/ml after 48 hrs by AMES MPF assay in absence of Sprague-Dawley rat liver microsomal S9 fraction relative to baseline; format: toxicity, organism-based; conditions: salmonella enterica subsp. enterica serovar typhimurium; in short: as §1
# Salmonella typhimurium [24] = experiment: Mutagenicity in Salmonella typhimurium TA98 at 0.156 mg/ml after 48 hrs by AMES MPF assay in absence of Sprague-Dawley rat liver microsomal S9 fraction relative to baseline; format: toxicity, organism-based; conditions: salmonella enterica subsp. enterica serovar typhimurium; in short: as §1
# Salmonella typhimurium [25] = experiment: Mutagenicity in Salmonella typhimurium TA100 at 0.625 mg/ml after 48 hrs by AMES MPF assay in absence of Sprague-Dawley rat liver microsomal S9 fraction relative to baseline; format: toxicity, organism-based; conditions: salmonella enterica subsp. enterica serovar typhimurium; in short: as §1
compound,measurement,setting,value
Fc1ccc(C2CC(c3ccc(Cl)s3)=NN2c2nc(-c3ccccc3)cs2)cc1 (stereo unspecified),fold change (FC),Salmonella typhimurium [1],0.67
same,MIC,Candida parapsilosis,250 µg/mL
same,MIC,[Candida] zeylanoides,250 µg/mL
same,fold change (FC),Salmonella typhimurium [2],4.38
same,fold change (FC),Salmonella typhimurium [3],1.28
same,fold change (FC),Salmonella typhimurium [4],1.85
same,MIC,Aspergillus flavus,125 µg/mL
same,IC50,A549,> 500 µg/mL
same,fold change (FC),Salmonella typhimurium [5],1.08
same,fold change (FC),Salmonella typhimurium [6],2.77
same,fold change (FC),Salmonella typhimurium [7],2.88
same,MIC,Candida albicans,250 µg/mL
same,fold change (FC),Salmonella typhimurium [8],3.23
same,fold change (FC),Salmonella typhimurium [9],1.63
same,fold change (FC),Salmonella typhimurium [10],0.67
same,fold change (FC),Salmonella typhimurium [11],0.27
same,fold change (FC),Salmonella typhimurium [12],0
same,IC50,[13],> 500 µg/mL
same,fold change (FC),Salmonella typhimurium [14],0.32
same,fold change (FC),Salmonella typhimurium [15],0.68
same,fold change (FC),Salmonella typhimurium [16],3.46
same,MIC,Candida tropicalis,250 µg/mL
same,fold change (FC),Salmonella typhimurium [17],0
same,MIC,Pichia kudriavzevii,250 µg/mL
same,fold change (FC),Salmonella typhimurium [18],0.41
same,MIC,Aspergillus niger,250 µg/mL
same,fold change (FC),Salmonella typhimurium [19],0.96
same,MIC,Nakaseomyces glabratus,125 µg/mL
same,fold change (FC),Salmonella typhimurium [20],0
same,MIC,Fusarium solani,250 µg/mL
same,MIC,Aspergillus parasiticus,250 µg/mL
same,fold change (FC),Salmonella typhimurium [21],0.68
same,fold change (FC),Salmonella typhimurium [22],4.62
same,fold change (FC),Salmonella typhimurium [23],0
same,fold change (FC),Salmonella typhimurium [24],0
same,fold change (FC),Salmonella typhimurium [25],0.96
